Source: PubChem BioAssay
Kir21 block: inhibitors of mouse Kir2.1 inward-rectifier potassium channel | P35561 | HEK293-Kir2.1, FluxOR thallium flux fluorescence; stronger effect = lower value | B-score at 10 µM | hit rate 0.85% among 310,000 | AID 1672;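 active = fluorescence ratio B-score at or below minus 3 SD of library scores, with starting-brightness B-score within 2 SD, cut at about -4.2 in these data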;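 note: channel flux triggered by added potassium and thallium sulfate stimulus; B-score of peak minus minimum fluorescence over baseline after thallium stimulus; more negative B-score means stronger Kir2.1 block with less thallium influx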
hERG rescue: shields human hERG channel from block by proarrhythmic agents; activation (rescue from dofetilide block), less the hit threshold, % at 10 µM; hit rate 0.51% among 310,000; AID 1511; Q12809; CHO-hERG, FluxOR thallium flux, dofetilide IC70 present;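 active = activation above the mean of controls blocked by dofetilide plus 5 SD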;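 note: thallium influx through hERG after potassium depolarization seen as dye fluorescence rise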
KCNK3 block: human KCNK3 channel inhibition, primary screen. O14649. CHO-KCNK3 thallium flux, FluxOR fluorescence; stronger effect = lower value. B-score at 10 µM. hit rate 0.84% among 340,000;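 active = B-score under library mean minus 4 SD, starting fluorescence ratio at most library mean plus 5 SD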;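 note: more negative B-score means stronger inhibition of thallium flux through KCNK3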
KCNQ1 block: human KCNQ1 channel inhibition. P51787. hit rate 1.3% among 310,000. B-score at 10 µM. CHO-K1 KCNQ1, FluxOR thallium flux fluorescence; stronger effect = higher value;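 active = compounds whose thallium flux B-score, printed positive for inhibition, exceeds three library SD while starting fluorescence stays within three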;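 note: channel opened by potassium depolarization with thallium stimulus after 20 min compound exposure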
Target sequence (P51787 whole entry, looked up): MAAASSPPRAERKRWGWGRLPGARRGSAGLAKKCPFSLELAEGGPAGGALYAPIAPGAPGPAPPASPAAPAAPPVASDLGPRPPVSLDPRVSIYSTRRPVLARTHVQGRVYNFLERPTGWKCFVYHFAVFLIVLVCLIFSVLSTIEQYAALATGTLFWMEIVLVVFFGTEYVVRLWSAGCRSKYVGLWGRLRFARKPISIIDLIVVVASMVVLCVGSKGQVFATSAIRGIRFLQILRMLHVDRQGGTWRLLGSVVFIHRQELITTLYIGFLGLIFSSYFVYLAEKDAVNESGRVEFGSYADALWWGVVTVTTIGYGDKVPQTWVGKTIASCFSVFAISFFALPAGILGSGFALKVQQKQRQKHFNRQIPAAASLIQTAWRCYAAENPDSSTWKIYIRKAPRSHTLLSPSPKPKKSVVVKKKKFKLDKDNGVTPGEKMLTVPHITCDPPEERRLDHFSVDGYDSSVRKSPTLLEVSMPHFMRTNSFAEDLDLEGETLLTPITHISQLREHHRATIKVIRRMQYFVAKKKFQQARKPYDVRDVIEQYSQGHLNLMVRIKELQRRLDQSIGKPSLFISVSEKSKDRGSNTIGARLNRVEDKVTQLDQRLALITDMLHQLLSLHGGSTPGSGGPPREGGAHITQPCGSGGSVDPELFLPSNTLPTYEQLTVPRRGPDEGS
KCNK9 inh: blocks the human KCNK9 two-pore domain potassium channel; HEK293 KCNK9, FluxOR thallium flux fluorescence; stronger effect = lower value; B-score at 10 µM; hit rate 1.2% among 310,000; AID 488922; Q9NPC2;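 active = ratio B-score over 3 SD below the library mean, with starting fluorescence within 5 SD of its mean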;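 note: negative B-score means less thallium flux so channel inhibition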
KCNQ1 pot: human KCNQ1 channel potentiation or activation; AID 2648; CHO-K1 KCNQ1, thallium flux FluxOR fluorescence; stronger effect = higher value; hit rate 0.35% among 310,000; B-score at 10 µM;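 active = fluorescence ratio B-score, a plate-corrected score, at least three library SD, with initial intensity B-score within 5 SD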
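Test system: CHO-K1 cells stably expressing KCNQ1 / Medium: assay buffer / Also added: depolarizing K+/Tl+ stimulus, K2SO4 and Tl2SO4 each 12.5 mM in 5x stock / Incubation: 90 min dye loading and 20 min compound exposure, both at room temperature / Signal: thallium influx via FluxOR fluorescence, kinetic imaging / Evaluation: B score of baseline-normalized fluorescence ratio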
Starred values were filed as active, the others as inactive; i = inactive; . = not tested or not shown. In the library only some 3.7% were active in any assay of this set; here they are far more common.

SMILES	Kir21 block	hERG rescue	KCNK3 block	KCNQ1 block	KCNK9 inh	KCNQ1 pot
NC(=O)CSc1nnc(-c2cccs2)n1Cc1ccco1	1.2	-9	i	i	i	i
CC1(C)CC(=O)c2c(O)cc(OCC(=O)Nc3ccc(S(N)(=O)=O)cc3)cc2O1	-0.01	-5	i	i	i	i
COCC(=O)N1CCC(Oc2ccc(C(=O)NCc3cc(C)n(C)n3)cc2)CC1	-0.21	-1	i	i	i	i
CNc1c(NS(=O)(=O)c2ccc(Cl)cc2)c(=O)oc2ccccc12	0.16	-11	i	i	i	i
Cc1ccc(Sc2ncccc2COC(=O)Nc2c(C)cccc2C)cc1	-4.6*	-6	i	i	i	i
CCOC(=O)c1cc(-c2ccc(F)cc2)n(CCC(=O)NC2CCN(Cc3ccccc3)CC2)c1C	-4.6*	-12	i	i	i	i
COc1ccc(/C=N/N2C(=O)c3ccccc3C2=O)cc1	0.24	-1	i	i	i	i
c1ccc(Nc2nc(N3CCCC3)nc(N3CCCC3)n2)cc1	-0.58	-13	i	i	i	i
CC1CCC(C(C)C)C2=C1C(C#N)(C#N)C(C#N)(C#N)C(c1ccccc1)N2 (stereo unspecified)	-1.9	-18	i	7*	i	i
CC1(C2CC2)NC(=O)N(CC(=O)N2CCN(c3ccccc3Cl)CC2)C1=O (stereo unspecified)	.	.	i	.	.	.
CCN(C1CCCCC1)S(=O)(=O)CCNC(=O)c1ccc2c(c1)OCO2	-0.77	-11	i	i	i	i
O=c1c2ccccc2[nH]c(=S)n1C1CCCCC1	0.68	9.3*	i	i	i	9*
Nc1nc(SCC(=O)Nc2ncc(C(F)(F)F)cc2Cl)n[nH]1	0.14	-3	i	i	i	i
Cc1cccc(OCC(O)Cn2c(=N)n(CCN3CCCCC3)c3ccccc32)c1 (stereo unspecified)	-4.2*	-22	i	i	i	i
O=C(O)c1ccc(N2N=C(c3ccccc3)CC2c2ccccc2)cc1 (stereo unspecified)	0.23	-12	i	i	i	i
CC(C)C(CCN1C(=O)c2ccccc2C1=O)c1ccco1 (stereo unspecified)	-0.41	-16	i	i	i	i
O=Cc1[nH]c2ccccc2c1N(C(=O)CCl)c1ccc([N+](=O)[O-])cc1	-5.5*	-27	i	9*	i	i
S=c1nc[nH]c2c1sc1nc(N3CCOCC3)c3c(c12)CCCC3	-0.28	97*	i	i	i	95*
Cc1ccc(-n2ncc3c(SCc4ccccc4)ncnc32)cc1	-0.01	8.6*	i	i	i	i
Cc1ccc(C2=NOC(c3nnc(-c4ccccc4)o3)C2)cc1 (stereo unspecified)	-0.04	-1	i	i	i	8*
CCCCn1nnc(NC(=S)NC(=O)c2ccc(-c3cccc(Cl)c3Cl)o2)n1	2.2	7.4*	i	i	i	i
C/C(=N\N=C(N)N)c1ccc(C)c(C)c1	0.84	-21	i	i	i	i
C/C(=N/NC(=O)c1cc2ccccc2cc1O)C1C(=O)c2ccccc2C1=O	-1.1	-16	i	i	i	i
O=C(N/C(=C/c1ccc([N+](=O)[O-])cc1)C(=O)N1CCOCC1)c1ccco1	-0.71	-5	i	i	i	i
O=C(c1cccs1)c1ccc(-c2cccs2)s1	-3.7	-6	i	i	-6.8*	i
SMILES	Kir21 block	hERG rescue	KCNK3 block	KCNQ1 block	KCNK9 inh	KCNQ1 pot
CC(=O)/C=C1/C(=O)Nc2ccccc21	-5.2*	-3	i	i	i	i
COC(=O)C1=C(C)N(Cc2ccc(C)cc2)C(=O)/C1=C\c1cc(OC)c(OC)c(OC)c1	-0.7	-14	i	i	-6.6*	i
O=c1ccc(-c2ccc(S(=O)(=O)Nc3ccccc3Cl)o2)n[nH]1	-0.53	-6	i	i	i	i
Cc1ccc(NC(=O)CN2C(=O)S/C(=C/c3ccc(-c4cccc(C(=O)O)c4)o3)C2=O)cc1	.	.	i	.	.	.
COCCn1c(SCC(=O)Nc2nc(C)c(Cl)cc2Cl)nc2ccccc21	-6.3*	-3	i	i	i	i
COc1ccc(CCNc2cc(C)nc3c(-c4ccccc4)cnn23)cc1OC	-0.03	-1	i	i	i	i
Cc1nc2ccccc2n1Cc1ccc(Cl)cc1	1.2	-5	i	6*	i	i
COc1ccc2c(c1)-c1nc(/N=C/c3c(O)ccc4ccccc34)sc1CC2	0.02	-10	i	11*	i	i
COc1ccc(Nc2ncnc3ccc(C)cc23)cc1	-6*	1	i	i	i	i
CC1(c2nnc(-c3ccc(F)cc3)o2)CC(c2ccc([N+](=O)[O-])cc2)=NO1 (stereo unspecified)	-2.1	-1	i	i	i	i
Cc1cccc(SCC(=O)Nc2ccc3c(c2)OCCO3)c1	-0.31	-7	i	i	i	i
Cc1cc(/C=C2\C(=N)N3N=C(C(C)C)SC3=NC2=O)c(C)n1Cc1ccccc1	-0.19	-5	i	i	i	20*
N#Cc1cccc(S(=O)(=O)NCC(=O)OCC(=O)NCc2ccccc2)c1	.	.	i	.	.	.
O=C(c1ccc([N+](=O)[O-])cc1)N1CCC(Cc2ccccc2)CC1	0.13	-10	i	i	-7.4*	i
COC(=O)Cc1ccc(NC(=S)NCc2ccccc2OC)cc1	-0.02	-7	i	i	i	i
CCOC(=O)C1CCCN(C(=O)C(C)(C)Oc2ccc(Cl)cc2)C1 (stereo unspecified)	-5*	-14	i	i	i	i
CCn1c(CNc2ccc(F)cc2)nnc1SCC(=O)OC1CCCCC1	-4.5*	-3	i	i	i	i
O=C(O)Cc1cc(I)c(Oc2ccc(O)c(I)c2)c(I)c1	-2.5	9.9*	.	i	i	i
CCC(=O)N(c1nnc(SCC(=O)c2ccc[nH]2)s1)C1CC1	.	.	i	.	.	.
COc1cc(NC(=O)c2ccc(S(=O)(=O)N(C)c3ccccc3)cc2)cc(OC)c1	.	.	-9.1*	.	.	.
COC(=O)C1=C(C)N(Cc2ccccc2)C(=NCc2cc(OC)c(OC)c(OC)c2)N[C@H]1c1cccc(F)c1	-5.2*	-7	i	i	i	i
Cc1cccn2c(=O)c3cc(C(=O)NC4CCCC4)c(=N)n(Cc4ccc(F)cc4)c3nc12	0.46	-19	i	i	i	i
